# Results gathered from unrelated publications.
# Lines come from different studies, so protocols differ.
# Target: Serine/threonine-protein kinase 38-like (STK38L, Homo sapiens, UniProt Q9Y2H1)
Structure (SMILES),read-out,mode,technique,cell line,concentration,endpoint,result
CN(C)c1ncnc(-c2ccc3nc(Nc4cc(CN5CCN(C(=O)CC(F)(F)F)CC5)ccn4)[nH]c3c2)c1Cl,cell-free assay,,competition with immobilised ligand,,1 µM,remaining binding,74%
CC/C(=N\NC(=O)NCc1cccc(O)c1)c1ccc(O)c(C)c1O,enzyme activity,inhibitor,,,0.1 µM,inhibition,19.5%
CS(=O)(=O)N1CCCC(NC(=O)[C@H](CCC2CCCCC2)NC(=O)c2ccc(CNc3ncnc4c3nnn4-c3ccccc3)cc2)C1 (some centres unmarked),binding,,competition with immobilised ligand,,1 µM,remaining binding,24%
O=C(Nc1cnn(-c2csc(C(=O)NC3COC3)c2)c1)Nc1c(F)cccc1Cl,enzyme activity,inhibitor,,,5 µM,remaining activity,94.8%
CN1CC(Oc2cnc(C#N)cc2-c2ccn3nc(NC(=O)C4CC4)cc3c2)C1,enzyme activity,inhibitor,,,1 µM,inhibition,27%
Cn1c2c(c3ccccc31)C(C#N)C(C)(C)NC2=O (centres unmarked),thermal stability,,DSF,,10 µM,ΔTm,0 °C
Cc1ccc(C(=O)Nc2ccc(CN3CCN(C)CC3)c(C(F)(F)F)c2)cc1C#Cc1cnc2cccnn12,enzyme activity,,,,23.5 nM,remaining activity,99%
Nc1ncnc2occ(-c3ccc(NC(=O)Nc4cc(C(F)(F)F)ccc4F)cc3)c12,cell-free assay,,,,20 µM,remaining signal,17%
Cn1c2c(Cl)c(Cl)ccc2c2cc[nH]c(=O)c21,thermal stability,,DSF,,10 µM,ΔTm,0 °C
O=c1nc(-c2ccccn2)sc2ccccc12,binding,,competition with immobilised ligand,,1 µM,remaining binding,66%
CCN1CCC2(CC1)NC(=O)c1c(c3ccc(Cl)c(Cl)c3n1C)C2C#N (racemic),thermal stability,,DSF,,10 µM,ΔTm,0 °C
CCN1CCN(Cc2ccc(NC(=O)c3ccc(C)c(/C=C/c4cnc5[nH]ccc5c4OC)c3)cc2C(F)(F)F)CC1,target engagement in cells,inhibitor,chemoproteomics,A-375,50 nM,inhibition,-0.856%
Cn1c2c(c3ccc(Cl)c(Cl)c31)C(C#N)C1(CCN(C(=O)OC(C)(C)C)CC1)NC2=O (racemic),thermal stability,,DSF,,10 µM,ΔTm,-0.1 °C
C[C@@H]1CN(c2cc(-c3nn(C)c4ccc(OC5(C)CC5)cc34)ncn2)C[C@H](C)O1,cell-free assay,,competition with immobilised ligand,,1 µM,remaining binding,72%
COc1cc(-c2cc(-c3ccc(N4CCNCC4)cc3)cnc2C)cc(OC)c1OC,enzyme activity,inhibitor,,,1 µM,inhibition,0%
CCN1CCN(Cc2ccc(NC(=O)c3ccc(C)c(Oc4ccnc5[nH]ccc45)c3)cc2C(F)(F)F)CC1,target engagement in cells,inhibitor,chemoproteomics,Huh-7,10 µM,inhibition,-12.7%
Cc1c(C(=O)O)cc(-c2ccc(C3CCNCC3)cc2)c2ccc(-c3ccc(C(F)(F)F)cc3)cc12,binding,,competition with immobilised ligand,,1 µM,remaining binding,100%
CN1CCC2(CC1)NC(=O)c1c(c3ccc(Cl)c(Cl)c3n1C)C2C#N (racemic),thermal stability,,DSF,,10 µM,ΔTm,0 °C
COCCOc1nc(-c2ccc(Cl)nc2)nc2c1CN(C(=O)c1ncn3ccccc13)CC2,cell-free assay,,competition with immobilised ligand,,0.1 µM,remaining binding,100%
Cn1c2c(c3ccc(Cl)c(Cl)c31)C(C#N)C1(CCOCC1)NC2=O (centres unmarked),thermal stability,,DSF,,10 µM,ΔTm,-0.2 °C
